Key:
[1] = molecular target: Maternal embryonic leucine zipper kinase (Homo sapiens) (UniProt Q14680); test: Inhibition of MELK at 1 uM
Outline: (§1)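 Kinase-panel screen using KINOMEscan technology, with 250–400 kinases per panel. Each compound was tested at a single concentration, and inhibition of each kinase was recorded. Selectivity was summarised as S(90), the fraction of kinases inhibited by more than 90%.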

[2] = tested on: Mast/stem cell growth factor receptor Kit (Homo sapiens), P10721 [V559D,V654A]; test: Inhibition of KIT V559D,V654A mutant at 1 uM
Outline: (§2)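 Single-concentration screen on the Ambit KINOMEscan platform, run against a panel of 250–400 kinases. Per-kinase inhibition was also summarized as S(90), the fraction of kinases inhibited by more than 90%.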

[3] = molecular target: Serine/threonine-protein kinase OSR1 (Homo sapiens) (UniProt O95747); test: Inhibition of OSR1 at 1 uM
[4] = molecular target: Tyrosine-protein kinase Fes/Fps (Homo sapiens) (UniProt P07332); test: Inhibition of FES at 1 uM
Outline: (§3)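 Single-concentration screen using Ambit Bioscience KINOMEscan technology across a panel of 250–400 kinases. Per-kinase inhibition from this screen was summarized as S(90), the fraction of kinases inhibited by more than 90%.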

[5] = molecular target: Fibroblast growth factor receptor 4 (Homo sapiens) (UniProt P22455); test: Inhibition of FGFR4 at 1 uM; outline: as §2
[6] = molecular target: Fibroblast growth factor receptor 2 (Homo sapiens) (UniProt P21802); test: Inhibition of FGFR2 at 1 uM; outline: as §3
[7] = molecular target: MAP/microtubule affinity-regulating kinase 3 (Homo sapiens) (UniProt P27448); test: Inhibition of MARK3 at 1 uM; outline: as §1
[8] = molecular target: Ephrin type-A receptor 7 (Homo sapiens) (UniProt Q15375); test: Inhibition of EPHA7 at 1 uM; outline: as §3
[9] = molecular target: T1, Ephrin type-B receptor 1 (Homo sapiens) (UniProt P54762); test: Inhibition of EPHB1 at 1 uM; outline: as §3
T1 sequence (whole entry): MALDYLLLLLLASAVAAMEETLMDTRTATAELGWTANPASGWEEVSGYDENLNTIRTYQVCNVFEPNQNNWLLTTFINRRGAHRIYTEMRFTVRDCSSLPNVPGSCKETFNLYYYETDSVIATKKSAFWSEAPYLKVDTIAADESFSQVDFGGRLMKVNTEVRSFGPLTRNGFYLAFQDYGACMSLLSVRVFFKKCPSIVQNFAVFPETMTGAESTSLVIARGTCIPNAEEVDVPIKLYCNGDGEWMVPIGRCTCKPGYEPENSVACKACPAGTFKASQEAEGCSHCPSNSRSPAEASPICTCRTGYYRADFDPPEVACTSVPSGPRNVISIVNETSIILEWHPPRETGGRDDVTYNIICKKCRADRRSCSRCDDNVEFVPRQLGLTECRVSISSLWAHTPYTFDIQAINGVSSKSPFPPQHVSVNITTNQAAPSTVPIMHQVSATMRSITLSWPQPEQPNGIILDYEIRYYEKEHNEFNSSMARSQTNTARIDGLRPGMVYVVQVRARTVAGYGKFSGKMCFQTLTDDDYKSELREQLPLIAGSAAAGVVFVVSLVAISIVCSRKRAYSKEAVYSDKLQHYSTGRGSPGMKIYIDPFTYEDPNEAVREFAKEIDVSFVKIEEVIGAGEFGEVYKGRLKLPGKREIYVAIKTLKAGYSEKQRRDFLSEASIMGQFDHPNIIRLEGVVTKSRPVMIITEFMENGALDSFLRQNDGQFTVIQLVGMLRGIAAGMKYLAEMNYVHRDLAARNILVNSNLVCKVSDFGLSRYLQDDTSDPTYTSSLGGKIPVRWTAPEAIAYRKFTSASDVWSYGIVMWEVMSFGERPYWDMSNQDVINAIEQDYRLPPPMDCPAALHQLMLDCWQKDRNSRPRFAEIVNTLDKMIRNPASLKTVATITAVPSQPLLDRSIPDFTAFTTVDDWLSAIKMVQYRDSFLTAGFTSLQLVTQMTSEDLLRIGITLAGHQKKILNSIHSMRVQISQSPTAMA

[10] = molecular target: Phosphatidylinositol 4-kinase beta (Homo sapiens) (UniProt Q9UBF8); test: Inhibition of PIK4CB at 1 uM
[11] = molecular target: TGF-beta receptor type-2 (Homo sapiens) (UniProt P37173); test: Inhibition of TGFBR2 at 1 uM
[12] = molecular target: T2, Bone morphogenetic protein receptor type-2 (Homo sapiens) (UniProt Q13873); test: Inhibition of BMPR2 at 1 uM
T2 sequence (whole entry): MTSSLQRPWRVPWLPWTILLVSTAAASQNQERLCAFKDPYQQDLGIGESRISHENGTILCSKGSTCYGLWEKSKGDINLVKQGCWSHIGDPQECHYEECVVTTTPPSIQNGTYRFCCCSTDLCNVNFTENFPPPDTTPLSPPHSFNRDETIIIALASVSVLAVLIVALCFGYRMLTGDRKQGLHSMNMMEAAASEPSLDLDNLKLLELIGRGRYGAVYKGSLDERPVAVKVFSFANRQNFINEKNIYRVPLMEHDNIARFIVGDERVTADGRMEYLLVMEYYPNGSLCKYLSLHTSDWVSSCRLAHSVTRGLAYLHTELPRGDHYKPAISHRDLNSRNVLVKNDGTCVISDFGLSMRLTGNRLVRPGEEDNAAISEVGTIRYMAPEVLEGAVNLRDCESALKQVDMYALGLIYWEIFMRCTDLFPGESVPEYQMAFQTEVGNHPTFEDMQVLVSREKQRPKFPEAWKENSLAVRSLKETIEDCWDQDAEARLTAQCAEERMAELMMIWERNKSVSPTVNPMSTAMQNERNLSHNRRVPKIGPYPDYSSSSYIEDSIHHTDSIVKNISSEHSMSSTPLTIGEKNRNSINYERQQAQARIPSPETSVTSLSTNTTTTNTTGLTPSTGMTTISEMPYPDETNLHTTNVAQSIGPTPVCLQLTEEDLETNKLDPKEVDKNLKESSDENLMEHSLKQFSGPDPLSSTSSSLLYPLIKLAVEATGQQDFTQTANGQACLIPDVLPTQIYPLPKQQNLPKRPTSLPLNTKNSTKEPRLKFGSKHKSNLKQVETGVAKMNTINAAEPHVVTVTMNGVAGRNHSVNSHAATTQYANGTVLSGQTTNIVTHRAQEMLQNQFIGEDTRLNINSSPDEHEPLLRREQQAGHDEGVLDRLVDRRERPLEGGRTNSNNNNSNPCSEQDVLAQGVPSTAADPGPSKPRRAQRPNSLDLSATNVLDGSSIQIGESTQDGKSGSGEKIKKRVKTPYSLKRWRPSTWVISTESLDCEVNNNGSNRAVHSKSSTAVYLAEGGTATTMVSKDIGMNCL

[13] = molecular target: Dual specificity tyrosine-phosphorylation-regulated kinase 1B (Homo sapiens) (UniProt Q9Y463); test: Inhibition of DYRK1B at 1 uM
[14] = molecular target: Serine/threonine-protein kinase pim-1 (Homo sapiens) (UniProt P11309); test: Inhibition of PIM1 at 1 uM
[15] = tested on: eIF-2-alpha kinase GCN2 (Homo sapiens), Q9P2K8 [S808G]; test: Inhibition of GCN2 domian 2 S808G mutant at 1 uM; outline: as §2
eIF-2-alpha kinase GCN2 (Homo sapiens), Q9P2K8 [S808G], sequence (Q9P2K8 whole entry S808G): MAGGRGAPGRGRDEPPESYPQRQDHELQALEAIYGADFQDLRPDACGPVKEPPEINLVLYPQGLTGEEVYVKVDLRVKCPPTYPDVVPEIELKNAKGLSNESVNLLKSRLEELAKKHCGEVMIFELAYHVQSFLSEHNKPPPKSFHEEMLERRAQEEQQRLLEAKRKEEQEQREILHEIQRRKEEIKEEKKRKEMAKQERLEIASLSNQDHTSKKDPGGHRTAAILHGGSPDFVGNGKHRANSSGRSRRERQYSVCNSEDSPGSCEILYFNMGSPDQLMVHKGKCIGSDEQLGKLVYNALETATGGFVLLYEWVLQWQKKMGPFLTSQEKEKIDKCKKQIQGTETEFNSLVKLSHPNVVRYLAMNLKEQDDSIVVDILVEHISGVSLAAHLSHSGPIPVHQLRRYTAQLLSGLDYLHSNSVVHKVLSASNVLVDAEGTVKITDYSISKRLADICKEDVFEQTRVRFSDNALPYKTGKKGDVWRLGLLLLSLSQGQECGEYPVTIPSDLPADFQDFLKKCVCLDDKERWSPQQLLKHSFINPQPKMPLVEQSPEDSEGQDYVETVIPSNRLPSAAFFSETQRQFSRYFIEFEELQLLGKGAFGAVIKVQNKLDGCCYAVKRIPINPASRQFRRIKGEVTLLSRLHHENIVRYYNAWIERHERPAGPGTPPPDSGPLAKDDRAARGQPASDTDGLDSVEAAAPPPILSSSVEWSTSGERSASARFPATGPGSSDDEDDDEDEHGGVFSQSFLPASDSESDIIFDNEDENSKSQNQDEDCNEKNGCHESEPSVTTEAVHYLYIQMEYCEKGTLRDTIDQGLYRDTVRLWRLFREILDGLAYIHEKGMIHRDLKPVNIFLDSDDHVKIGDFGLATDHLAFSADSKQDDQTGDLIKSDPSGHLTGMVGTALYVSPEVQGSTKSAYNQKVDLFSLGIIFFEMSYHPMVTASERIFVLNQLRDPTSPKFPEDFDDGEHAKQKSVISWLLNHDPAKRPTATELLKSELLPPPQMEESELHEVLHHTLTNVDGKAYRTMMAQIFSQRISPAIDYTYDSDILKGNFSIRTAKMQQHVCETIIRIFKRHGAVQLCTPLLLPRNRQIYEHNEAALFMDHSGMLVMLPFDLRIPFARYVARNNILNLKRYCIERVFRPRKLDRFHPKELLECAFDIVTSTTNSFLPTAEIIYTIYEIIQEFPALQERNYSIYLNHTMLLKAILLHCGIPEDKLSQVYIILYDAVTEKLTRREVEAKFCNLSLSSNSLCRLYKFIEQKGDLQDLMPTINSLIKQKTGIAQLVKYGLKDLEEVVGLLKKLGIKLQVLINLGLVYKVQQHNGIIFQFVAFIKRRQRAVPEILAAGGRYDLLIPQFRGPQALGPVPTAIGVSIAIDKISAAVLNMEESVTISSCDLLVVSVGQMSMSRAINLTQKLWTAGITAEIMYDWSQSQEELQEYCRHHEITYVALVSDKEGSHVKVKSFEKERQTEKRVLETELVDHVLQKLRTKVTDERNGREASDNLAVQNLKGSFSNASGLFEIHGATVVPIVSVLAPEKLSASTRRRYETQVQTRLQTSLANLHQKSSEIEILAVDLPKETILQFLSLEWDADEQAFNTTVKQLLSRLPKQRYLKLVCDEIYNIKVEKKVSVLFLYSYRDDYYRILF

Serine/threonine-protein kinase pim-1 (Homo sapiens), sequence (P11309 whole entry, looked up): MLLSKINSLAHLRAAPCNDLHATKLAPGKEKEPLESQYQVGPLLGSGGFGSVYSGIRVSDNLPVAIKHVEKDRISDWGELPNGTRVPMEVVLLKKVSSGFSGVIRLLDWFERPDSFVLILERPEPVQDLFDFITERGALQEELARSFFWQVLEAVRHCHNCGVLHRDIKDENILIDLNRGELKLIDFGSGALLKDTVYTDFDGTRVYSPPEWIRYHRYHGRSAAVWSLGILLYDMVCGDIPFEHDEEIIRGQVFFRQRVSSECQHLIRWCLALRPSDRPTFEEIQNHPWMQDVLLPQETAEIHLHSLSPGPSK
Ephrin type-A receptor 7 (Homo sapiens), sequence (Q15375 28-998 limits assumed): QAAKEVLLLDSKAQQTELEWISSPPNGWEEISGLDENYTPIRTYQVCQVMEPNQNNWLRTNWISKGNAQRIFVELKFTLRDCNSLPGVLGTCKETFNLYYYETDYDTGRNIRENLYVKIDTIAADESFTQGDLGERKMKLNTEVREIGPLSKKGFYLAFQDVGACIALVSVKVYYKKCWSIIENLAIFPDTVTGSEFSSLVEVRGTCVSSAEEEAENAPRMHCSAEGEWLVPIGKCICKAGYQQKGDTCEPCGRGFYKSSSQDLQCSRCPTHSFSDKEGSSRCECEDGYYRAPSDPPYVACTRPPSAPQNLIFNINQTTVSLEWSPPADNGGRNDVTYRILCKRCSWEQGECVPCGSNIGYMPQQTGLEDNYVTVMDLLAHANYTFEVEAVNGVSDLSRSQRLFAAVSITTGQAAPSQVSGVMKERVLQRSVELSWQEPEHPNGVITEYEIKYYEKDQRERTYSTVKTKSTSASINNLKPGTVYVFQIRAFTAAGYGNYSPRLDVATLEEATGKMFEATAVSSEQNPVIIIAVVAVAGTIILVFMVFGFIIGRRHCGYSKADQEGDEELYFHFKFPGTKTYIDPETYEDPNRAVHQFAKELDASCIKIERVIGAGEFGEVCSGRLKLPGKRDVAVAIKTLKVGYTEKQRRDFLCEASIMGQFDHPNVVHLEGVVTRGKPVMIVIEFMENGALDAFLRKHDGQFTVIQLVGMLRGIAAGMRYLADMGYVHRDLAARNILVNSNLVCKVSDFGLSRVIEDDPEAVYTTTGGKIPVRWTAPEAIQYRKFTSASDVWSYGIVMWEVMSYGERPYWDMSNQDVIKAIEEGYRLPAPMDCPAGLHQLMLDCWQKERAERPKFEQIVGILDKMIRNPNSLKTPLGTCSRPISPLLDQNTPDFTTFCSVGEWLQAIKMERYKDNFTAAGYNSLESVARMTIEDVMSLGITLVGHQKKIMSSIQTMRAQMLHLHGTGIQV
Fibroblast growth factor receptor 4 (Homo sapiens), sequence (P22455 22-802 limits assumed): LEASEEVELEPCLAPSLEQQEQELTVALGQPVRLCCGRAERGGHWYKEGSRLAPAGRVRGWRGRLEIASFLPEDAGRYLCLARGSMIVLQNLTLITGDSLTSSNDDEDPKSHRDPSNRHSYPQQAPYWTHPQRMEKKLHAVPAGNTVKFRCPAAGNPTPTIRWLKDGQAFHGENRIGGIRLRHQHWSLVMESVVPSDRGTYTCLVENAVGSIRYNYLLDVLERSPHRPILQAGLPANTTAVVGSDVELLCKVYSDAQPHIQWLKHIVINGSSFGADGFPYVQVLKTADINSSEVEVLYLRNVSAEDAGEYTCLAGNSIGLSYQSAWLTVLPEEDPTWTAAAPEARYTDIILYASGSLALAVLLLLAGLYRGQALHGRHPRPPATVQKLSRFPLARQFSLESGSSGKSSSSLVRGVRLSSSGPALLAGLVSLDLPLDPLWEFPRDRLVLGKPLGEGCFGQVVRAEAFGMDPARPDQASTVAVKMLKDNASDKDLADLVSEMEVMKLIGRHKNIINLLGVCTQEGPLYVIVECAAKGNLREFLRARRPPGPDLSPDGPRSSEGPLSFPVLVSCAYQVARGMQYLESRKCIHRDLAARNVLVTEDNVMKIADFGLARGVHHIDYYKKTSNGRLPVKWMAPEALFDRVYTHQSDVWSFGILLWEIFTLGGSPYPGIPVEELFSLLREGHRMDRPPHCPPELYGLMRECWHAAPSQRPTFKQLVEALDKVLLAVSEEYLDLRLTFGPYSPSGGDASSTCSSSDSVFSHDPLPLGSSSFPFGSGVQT
Phosphatidylinositol 4-kinase beta (Homo sapiens), sequence (Q9UBF8 2-816 limits assumed): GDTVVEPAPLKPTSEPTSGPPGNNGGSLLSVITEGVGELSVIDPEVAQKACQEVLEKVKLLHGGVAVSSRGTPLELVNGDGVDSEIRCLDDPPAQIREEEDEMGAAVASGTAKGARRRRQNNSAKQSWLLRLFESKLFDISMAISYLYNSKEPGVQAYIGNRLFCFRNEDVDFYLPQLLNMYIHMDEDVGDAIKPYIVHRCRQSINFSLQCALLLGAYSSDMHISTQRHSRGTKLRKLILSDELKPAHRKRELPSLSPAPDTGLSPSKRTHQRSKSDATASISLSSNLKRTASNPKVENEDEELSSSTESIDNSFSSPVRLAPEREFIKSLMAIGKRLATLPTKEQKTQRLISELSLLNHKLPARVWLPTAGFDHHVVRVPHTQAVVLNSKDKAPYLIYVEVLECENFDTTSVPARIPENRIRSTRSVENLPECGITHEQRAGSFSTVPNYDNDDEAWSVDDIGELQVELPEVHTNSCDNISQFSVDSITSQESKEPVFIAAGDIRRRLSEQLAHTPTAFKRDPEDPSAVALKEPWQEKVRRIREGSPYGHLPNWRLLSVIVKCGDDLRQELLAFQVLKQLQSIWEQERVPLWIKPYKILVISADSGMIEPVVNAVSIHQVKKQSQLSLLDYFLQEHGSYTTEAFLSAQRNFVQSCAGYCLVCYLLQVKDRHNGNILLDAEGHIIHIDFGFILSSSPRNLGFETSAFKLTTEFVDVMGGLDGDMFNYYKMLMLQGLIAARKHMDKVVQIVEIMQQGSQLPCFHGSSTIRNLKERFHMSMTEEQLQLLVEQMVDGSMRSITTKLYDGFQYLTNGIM
Serine/threonine-protein kinase OSR1 (Homo sapiens), sequence (O95747 2-527 limits assumed): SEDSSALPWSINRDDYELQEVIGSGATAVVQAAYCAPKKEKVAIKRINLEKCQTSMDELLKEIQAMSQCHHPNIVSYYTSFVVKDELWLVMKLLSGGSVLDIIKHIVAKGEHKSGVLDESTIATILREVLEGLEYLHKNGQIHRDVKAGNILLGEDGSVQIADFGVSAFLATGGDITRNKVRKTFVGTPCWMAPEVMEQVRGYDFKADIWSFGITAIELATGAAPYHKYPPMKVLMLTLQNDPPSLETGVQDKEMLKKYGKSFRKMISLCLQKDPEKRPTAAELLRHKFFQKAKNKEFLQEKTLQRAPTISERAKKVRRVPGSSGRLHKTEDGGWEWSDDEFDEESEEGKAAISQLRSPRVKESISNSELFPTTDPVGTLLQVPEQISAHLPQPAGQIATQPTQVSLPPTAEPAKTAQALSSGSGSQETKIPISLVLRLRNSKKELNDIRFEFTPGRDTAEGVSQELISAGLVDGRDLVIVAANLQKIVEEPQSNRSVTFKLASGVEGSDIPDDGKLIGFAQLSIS

Compound | inhibition [1] | inhibition [2] | inhibition [3] | inhibition [4] | inhibition [5] | inhibition [6] | inhibition [7] | inhibition [8] | inhibition [9] | inhibition [10] | inhibition [11] | inhibition [12] | inhibition [13] | inhibition [14] | inhibition [15]
CN1CCN(c2ccc(-c3cnc4c(c3)N(Cc3cc(Cl)ccc3C(F)(F)F)CCN4)cn2)CC1 | < 50% | < 50% | < 50% | < 50% | < 50% | < 50% | < 50% | < 50% | < 50% | < 50% | < 50% | < 50% | < 50% | < 50% | < 50%
CC(=O)N1CCN(c2cc(-c3cnc4c(c3)N(Cc3cc(Cl)ccc3C(F)(F)F)CCN4)ccn2)CC1 | < 50% | < 50% | < 50% | < 50% | < 50% | < 50% | < 50% | < 50% | < 50% | < 50% | < 50% | < 50% | < 50% | < 50% | < 50%
CN1CCN(c2ccc(-c3cnc4c(c3)N(Cc3c(F)ccc(F)c3Cl)CCN4)cn2)CC1 | < 50% | < 50% | < 50% | < 50% | < 50% | < 50% | < 50% | < 50% | < 50% | < 50% | < 50% | < 50% | < 50% | < 50% | < 50%
O=C(c1ccc(-c2cnc3c(c2)N(Cc2cc(Cl)ccc2C(F)(F)F)CCN3)cc1)N1CCCCC1 | < 50% | < 50% |  | < 50% | < 50% | < 50% | < 50% | < 50% | < 50% | < 50% | < 50% |  |  | < 50% | < 50%
CN1CCN(c2ccc(-c3cnc4c(c3)N(Cc3cc(Cl)ccc3Cl)CCN4)cn2)CC1 | < 50% | < 50% | < 50% | < 50% | < 50% | < 50% | < 50% | < 50% | < 50% | < 50% | < 50% | < 50% | < 50% | < 50% | < 50%

More lines, now with the values ahead:

inhibition [1] | inhibition [2] | inhibition [3] | inhibition [4] | inhibition [5] | inhibition [6] | inhibition [7] | inhibition [8] | inhibition [9] | inhibition [10] | inhibition [11] | inhibition [12] | inhibition [13] | inhibition [14] | inhibition [15] | Compound
< 50% | < 50% |  | < 50% | < 50% | < 50% | < 50% | < 50% | < 50% | < 50% | < 50% |  |  | < 50% | < 50% | O=C(O)c1ccc(-c2cnc3c(c2)N(Cc2cc(Cl)ccc2C(F)(F)F)CCN3)cc1
< 50% | < 50% |  | < 50% | < 50% | < 50% | < 50% | < 50% | < 50% | < 50% | < 50% |  |  | < 50% | < 50% | O=C(c1ccc(-c2cnc3c(c2)N(Cc2cc(Cl)ccc2C(F)(F)F)CCN3)cc1)N1CCC(N2CCCC2)CC1
< 50% | < 50% |  | < 50% | < 50% | < 50% | < 50% | < 50% | < 50% | < 50% | < 50% |  |  | < 50% | < 50% | COC1CCN(C(=O)c2ccc(-c3cnc4c(c3)N(Cc3cc(Cl)ccc3C(F)(F)F)CCN4)cc2)CC1
< 50% | < 50% | < 50% | < 50% | < 50% | < 50% | < 50% | < 50% | < 50% | < 50% | < 50% | < 50% | < 50% | < 50% | < 50% | FC(F)(F)c1ccc(Cl)cc1CN1CCNc2ncc(-c3ccnc(N4CCNCC4)c3)cc21
< 50% | < 50% | < 50% | < 50% | < 50% | < 50% | < 50% | < 50% | < 50% | < 50% | < 50% | < 50% | < 50% | < 50% | < 50% | CN1CCN(c2ccc(-c3cnc4c(c3)N(Cc3cc(F)ccc3F)CCN4)cn2)CC1

— ChEMBL document CHEMBL1165965, “Synthesis and structure-activity relationships of 1,2,3,4-tetrahydropyrido[2,3-b]pyrazines as potent and selective inhibitors of the anaplastic lymphoma kinase” (Bioorg Med Chem, 2010)
